# Measurements as given in PubChem BioAssay AID504775 (Broad Institute, 2011).
# Out of some 320,000 compounds screened, about 310 (0.097%) were called active. The sample as a whole holds a higher share of actives than the screen did. Values without a mark were called inactive.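 The calls were made as follows: active = mean replicate activation of at least 60% and every replicate at or above 60%; inconclusive = mean or all-replicate condition met, but not both; inactive = mean below 60% and not all replicates reaching 60%.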
# Experiment: enhancers of HDL lipid transfer via mSR-BI – ldlA[mSR-BI] CHO cells, DiI fluorescence, primary screen (AID 504775);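 also: 0% = median plate neutral-control signal and 100% = twice that signal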
# Conditions: DiI-HDL uptake fluorescence, 3 h, at 12.5 µM, hits give high values, 100 = double the neutral-control signal
# Procedure, shortened: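 Assay system: CHO ldlA[mSR-BI] cells, LDL receptor-null, SR-BI overexpressing; medium: Ham's F12 with 0.5% BSA, HEPES 25 mM, pH 7.4; also added: DiI-HDL 10 µg/mL; timing: 3 h uptake period with compound, 37 °C; signal: DiI fluorescence, bottom read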
row,SMILES,activation
1,OC(COc1ccccc1)CN1CCN(c2cccc(Cl)c2)CC1 (centres undefined),-8.42%
2,O=C(NC(=O)N1CCOCC1)c1ccccc1,67.4% (active)
3,COc1ccc(CNC(=O)CN2C(=O)c3ccccc3S2(=O)=O)cc1,16.4%
4,NC(=O)C1(Nc2ccc([N+](=O)[O-])cc2)CCCC1,-13.2%
5,CC(=NNC(=S)N1CCCCCC1)c1ccccn1,-22.4%
6,O=S(=O)(O)c1cc2onnc2c2ccccc12,15.5%
7,O=C(CC1Sc2ccccc2NC1=O)NNc1ccc(Cl)c(Cl)c1 (centres undefined),-45.6%
8,CN(C)C(=S)N=c1ssc(=S)n1Cc1ccco1,-0.753%
9,COc1ccc(C2C(C(C)=O)=C(O)C(=O)N2Cc2cccnc2)cc1 (centres undefined),30%
10,COC[C@@H]1NS(=O)(=O)c2ccc(Br)cc2O[C@H]1c1ccccc1,-5.43%
11,O=C(C[C@H]1C[C@H](C(=O)N2CCOCC2)[C@@]2(CCC3CCCC3)c3[nH]c4ccc(Cl)cc4c3CCN2C1=O)NCc1ccco1,82.2% (active)
12,N#CCc1c[nH]c2ccc([N+](=O)[O-])cc12,13.4%
13,COc1ccc(/C=C2/CCCc3ccccc3C2=O)cc1,-12.7%
14,CCOc1cc(C(=O)N(Cc2ccccc2)c2ccc(C)cc2)ccc1OCC(=O)N1CCOCC1,-5.71%
15,Nc1ccc2[nH]c(=S)sc2c1,-5.72%
16,CC(=O)OC1CCC2(C)C(=CCC3C4CC(=O)N(O)C(=O)C4(C)CCC32)C1 (centres undefined),19%
17,O=[N+]([O-])c1ccc(N2CCOCC2)cc1,-9.57%

row,SMILES,activation
1,O=C(NNS(=O)(=O)c1ccc(F)cc1)c1ccc([N+](=O)[O-])cc1Cl,4.85%
2,COc1cc(/C=C/CNC[C@H]2O[C@@H](n3cnc(C(N)=O)n3)[C@H](O)[C@@H]2O)ccc1O,8.13%
3,CC1CCC(NC(=O)CN(C)S(=O)(=O)c2ccc3c(c2)c(=O)n(C)c(=O)n3C)CC1 (centres undefined),246% (active)
4,O=C(C1=C(O)C(=O)N(Cc2ccccc2)C1c1cccnc1)c1ccco1 (centres undefined),66.5% (active)
5,CCCN(CC(=O)Nc1ccc(C(N)=O)cc1)CC(=O)Nc1ccccc1C,13.5%
6,CC(C)[C@@H](C(=O)OCC(=O)c1ccc2c(c1)NC(=O)CO2)N1C(=O)c2ccccc2C1=O,1.12%
7,COc1ccc(NS(=O)(=O)c2ccc(N3CCOCC3)c(NC(=O)/C=C/C(=O)O)c2)cc1,22.2%
8,Oc1[nH]c2ccccc2c1N=Nc1c(F)c(F)c(F)c(F)c1F,-15.7%
9,CCc1ccccc1NC(=O)CN(C)S(=O)(=O)c1ccc2c(c1)c(=O)n(C)c(=O)n2C,-3.85%
10,O=C(NCc1ccccc1)c1cccc(NC(=O)C2CCCCC2)c1,-0.488%
11,CCCCN1CC(COCc2ccccc2)OCCS1(=O)=O (centres undefined),17.3%
12,O=C(NCCc1ccccc1)c1cccc(NC(=O)c2ccccc2)c1,-9.83%
13,COC(=O)C1CC2=C(CC(C)(C)CC2=O)N(c2ccccc2)C1=O (centres undefined),15.5%
14,O=C1OC(Oc2ccc(Br)cc2)(c2ccccc2)c2ccccc21 (centres undefined),-0.981%
15,CC1=CC(C)(C)Nc2ccc(OC(=O)CN3C(=O)C4CCCCC4C3=O)cc21 (centres undefined),9.46%
16,COc1ccc(Cn2cc(CN3CCS(=O)(=O)N(Cc4ccc(-c5cccc(Cl)c5)cc4)C(C)C3=O)nn2)cc1 (centres undefined),-34.7%
17,COc1ccc(NC(=O)/C(N=Nc2cccc(S(=O)(=O)Nc3ccc(SC(F)F)cc3)c2)=C(\C)O)cc1,19.4%
